Calls of active or inactive are those of the source. The rule behind the calls is not given here.
Legend:
[1] = biological target: T1, Human immunodeficiency virus type 1 integrase (Human immunodeficiency virus 1, UniProt Q7ZJM1); experiment: Binding affinity to HIV1 integrase by fluorescence anisotrophy
Method in brief: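 Fluorescein-labelled peptide (final 0.05 to 0.1 µM) in 20 mM Tris pH 7.4 at 10 °C; 100 µM IN (taken as monomer) titrated in 20 steps of 10 µl at 15-min intervals. Anisotropy read at ex 480/em 530 nm after each addition; data fitted to Hill equation for Ka (Kd = 1/Ka).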

[2] = test system: Human immunodeficiency virus 1; experiment: Inhibition of HIV1 delta env/VSV-G replication in human sup T1 T-lymphoid […] cells assessed as inhibition of total viral DNA at 12.5 uM after 2 hrs by RT-PCR; format: functional, organism-based
Method in brief: (§1)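 Sup T1 cells pretreated 2 h with 12.5 µM peptide or 2 µM azidothymidine, then infected with HIV-1 Δenv/VSV-G at m.o.i. 2 for 6 h. Gag and Nef DNA amplified by PCR from 10 ng total cell DNA, 29 cycles.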

[3] = biological target: Human immunodeficiency virus type 1 integrase (Human immunodeficiency virus 1) (UniProt Q7ZJM1); experiment: Inhibition of recombinant HIV1 integrase strand transfer activity
Human immunodeficiency virus type 1 integrase (Human immunodeficiency virus 1), sequence (Q7ZJM1 as listed by the source): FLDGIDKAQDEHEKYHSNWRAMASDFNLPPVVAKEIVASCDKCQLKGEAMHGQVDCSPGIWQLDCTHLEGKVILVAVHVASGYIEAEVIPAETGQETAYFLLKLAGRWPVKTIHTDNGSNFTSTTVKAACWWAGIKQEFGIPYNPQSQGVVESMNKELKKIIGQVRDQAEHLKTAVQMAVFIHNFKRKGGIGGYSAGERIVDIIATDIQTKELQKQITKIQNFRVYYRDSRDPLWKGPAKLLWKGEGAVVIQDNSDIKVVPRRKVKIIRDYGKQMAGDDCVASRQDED
Method in brief: (§2)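 IN (0.8 µM) incubated with peptides; 3'-end processing or strand-transfer activity followed on labelled gel-purified oligonucleotide substrates by gel size shift or specific cleavage.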

[4] = biological target: Human immunodeficiency virus type 1 integrase (Human immunodeficiency virus 1) (UniProt Q7ZJM1); experiment: Inhibition of recombinant HIV1 integrase 3'-end processing activity; method in brief: as §2
[5] = test system: Human immunodeficiency virus 1; experiment: Inhibition of HIV1 delta env/VSV-G replication in human sup T1 T-lymphoid […] cells assessed as inhibition of viral DNA integration by RT-PCR; format: functional, organism-based
Method in brief: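 Sup T1 cells pretreated 2 h with peptide, infected with HIV-1 Δenv/VSV-G at m.o.i. 2 for 24 h. Integrated DNA quantified by two-round Alu-LTR PCR (12 cycles, then 50 real-time cycles) against an HXB2 plasmid standard curve (5 ng to 0.25 fg), quadruplicate samples.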

[6] = test system: Human immunodeficiency virus 1; experiment: Inhibition of HIV1 replication in human T-lymphoid H9 cells assessed as decrease in viral p24 level; format: functional, organism-based
Method in brief: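 H9 cells pretreated 2 h with peptide, infected with wild-type HIV-1 (HXB2, from transfected HEK293T) at m.o.i. 0.1 for 1 h at 37 °C, washed, cultured 10 days; p24 measured by capture immunoassay.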

[7] = biological target: Human immunodeficiency virus type 1 integrase (Human immunodeficiency virus 1) (UniProt Q7ZJM1); experiment: Inhibition of HIV1 integrase by qualitative integration assay system; method in brief: as §2
[8] = biological target: Human immunodeficiency virus type 1 integrase (Human immunodeficiency virus 1) (UniProt Q7ZJM1); experiment: (§3) Inhibition of HIV1 integrase by quantitative ELISA
Method in brief: (§4)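 Overall integration reaction: 390 nM IN preincubated 10 min with peptide, then 1 µM biotin/digoxigenin-labelled duplex oligonucleotide in 20 mM Hepes pH 7.5, 10 mM MgCl2, 10 mM DTT, 10% Me2SO, 5% PEG-8000, 0.1 mg/ml BSA for 1 h at 37 °C. Stopped with EDTA/NaCl/salmon sperm DNA buffer; product read by immunoassay on avidin-coated plates.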

[9] = test system: Human immunodeficiency virus 1; experiment: Inhibition of HIV1 replication in human TZM-bl cells assessed as beta-galactosidase activity at 2.5 uM; format: functional
Method in brief: (§5)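 TZM-bl cells carrying TAR-driven β-galactosidase, incubated with peptides, then infected with HIV-1 in 20 µg/ml DEAE-dextran. Cells fixed 2 days post-infection, stained with X-gal, and blue cells counted by light microscopy.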

[10] = test system: Human immunodeficiency virus 1; experiment: Inhibition of HIV1 delta env/VSV-G replication in human sup T1 T-lymphoid […] cells assessed as inhibition of total viral DNA at 2 uM after 2 hrs by RT-PCR; format: functional, organism-based; method in brief: as §1
[11] = biological target: T1, Human immunodeficiency virus type 1 integrase; experiment: as §3; method in brief: as §4
[12] = test system: Human immunodeficiency virus 1; experiment: Inhibition of HIV1 replication in human TZM-bl cells assessed as beta-galactosidase activity; format: functional, organism-based; method in brief: as §5

T1 sequence (Q7ZJM1 whole entry): as the sequence (Q7ZJM1 as listed by the source) above

CC[C@H](C)[C@H](NC(=O)[C@H](CC(C)C)NC(=O)[C@H](CCCNC(=N)N)NC(=O)[C@@H](NC(=O)[C@@H](NC(=O)[C@H](CCCCN)NC(=O)[C@H](CC(C)C)NC(=O)[C@H](CC(C)C)NC(=O)[C@H](CCC(=O)O)NC(=O)[C@H](CCC(=O)O)NC(=O)[C@H](CC(=O)O)NC(=O)[C@H](CO)NC(=O)[C@H](CC(=O)O)NC(=O)CNC(=O)[C@H](CO)NC(=O)[C@H](CCCNC(=N)N)NC(=O)CNC(=O)[C@H](C)NC(=O)[C@@H](N)CCSC)[C@@H](C)O)C(C)C)C(=O)N[C@@H](CCCCN)C(=O)N[C@@H](Cc1ccccc1)C(=O)N[C@@H](CC(C)C)C(=O)N[C@@H](Cc1ccc(O)cc1)C(=O)N[C@@H](CCC(N)=O)C(=O)N[C@@H](CO)C(=O)N[C@@H](CC(N)=O)C(=O)N1CCC[C@H]1C(=O)N1CCC[C@H]1C(=O)N1CCC[C@H]1C(=O)N[C@@H](CO)C(=O)O
Kd [1]: 6.5 µM | Activity [2]: inactive

CC[C@H](C)[C@H](NC(=O)[C@H](CC(C)C)NC(=O)[C@H](CCCNC(=N)N)NC(=O)[C@@H](NC(=O)[C@@H](NC(=O)[C@H](CCCCN)NC(=O)[C@@H](N)CC(C)C)[C@H](C)O)C(C)C)C(=O)N[C@@H](CCCCN)C(=O)N[C@@H](Cc1ccccc1)C(=O)N[C@@H](CC(C)C)C(=O)N[C@@H](Cc1ccc(O)cc1)C(=O)N[C@@H](CCC(N)=O)C(=O)N[C@@H](CO)C(=O)N[C@@H](CC(N)=O)C(=O)N1CCC[C@H]1C(=O)O
Activity [3]: Active | Activity [4]: Active | Activity [5]: Active

CC[C@H](C)[C@H](NC(=O)[C@H](CO)NC(=O)[C@H](Cc1c[nH]c2ccccc12)NC(=O)[C@@H](NC(=O)[C@H](CCCNC(=N)N)NC(=O)CNC(=O)[C@H](CO)NC(=O)[C@@H]1CCCN1C(=O)[C@H](CO)NC(=O)[C@@H](NC(=O)[C@H](CCCNC(=N)N)NC(=O)[C@H](Cc1ccc(O)cc1)NC(=O)[C@H](CC(C)C)NC(=O)CNC(=O)[C@@H](N)CC(C)C)[C@H](C)O)[C@@H](C)CC)C(=O)O
Activity [6]: inactive | Activity [7]: inactive | Activity [8]: Active | Activity [9]: inactive

CSCC[C@H](N)C(=O)N[C@@H](C)C(=O)NCC(=O)N[C@@H](CCCNC(=N)N)C(=O)N[C@@H](CO)C(=O)NCC(=O)N[C@@H](CC(=O)O)C(=O)N[C@@H](CO)C(=O)N[C@@H](CC(=O)O)C(=O)N[C@@H](CCC(=O)O)C(=O)N[C@@H](CCC(=O)O)C(=O)N[C@@H](CC(C)C)C(=O)N[C@@H](CC(C)C)C(=O)N[C@@H](CCCCN)C(=O)N[C@H](C(=O)O)[C@@H](C)O
Activity [3]: inactive | Activity [4]: inactive

Cc1cn([C@H]2C[C@H](N=[N+]=[N-])[C@@H](CO)O2)c(=O)[nH]c1=O
Activity [10]: Active

H-DEELLKTVRLIKFLY-OH
Activity [3]: Active | Activity [4]: Active

H-FRKLIYLTKVL-OH
Activity [6]: inactive | Activity [7]: inactive | Activity [8]: Active | Activity [9]: inactive

H-FVSTHFSVPASPWLLLIDIV-OH
Kd [1]: 7.5 µM

H-GWILSTYLGRPAEPV-OH
Activity [3]: inactive

H-LKTVRLIKFLY-OH [LKTVRLIKFLY]
Activity [3]: Active | Activity [6]: Active | Kd [1]: 2.8 µM | Activity [4]: Active | Activity [2]: inactive | IC50 [11]: 25 µM | Activity [12]: Dose-dependent effect | inhibition at 2.5 µM ([9]; Human immunodeficiency virus 1, TZM-bl): 70%

H-QRQIRSISGWILSTY-OH
Activity [3]: Active | Activity [4]: Active

H-QRQIRSISGWILSTYLGRPAEPVPLQ-OH
Kd [1]: 11.2 µM

H-RLIKFLYQSNPPPSP-OH
Activity [3]: inactive | Activity [4]: inactive

H-RSISGWILSTYLGRP-OH
Activity [3]: Active | Activity [6]: Active | Kd [1]: 6.9 µM | Activity [4]: Active | Activity [5]: Active | Activity [2]: inactive | IC50 [11]: 25 µM | Activity [12]: Dose-dependent effect | Activity [9]: Active

H-SGDSDEELLKTVRLI-OH
Activity [3]: inactive | Activity [4]: Active

H-STYLGRPAEPVPLQL-OH
Activity [3]: inactive | Activity [4]: inactive

H-WRERQRQIRSISGWI-OH
Activity [3]: inactive | Activity [4]: inactive

From ChEMBL document CHEMBL1156455, “Interaction between HIV-1 Rev and integrase proteins: a basis for the development of anti-HIV peptides” (J Biol Chem, 2007)
